System: HEK-293T
Assay: Multiplex assay against HEK293T;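 as to Population Tubulin-Different-Phenotype (%): share of the cells with healthy nuclei that show this phenotype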
Assay type: toxicity, cell-based
Settings: human
Summary of the method: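 Four dyes were applied at seeding to live cells: Hoechst33342, BioTracker Green Microtubule Cytoskeleton Dye, MitoTracker Red and Annexin V Alexa Fluor 680. Imaging after compound addition used a CQ1 microscope at 37°C and 5% CO2. CellPathfinder machine-learning gating then sorted cells into Hoechst high-intensity objects or normal cells, normal cells into healthy, pyknosed or fragmented nuclei, and pyknosed cells into mitotic or apoptotic, with tubulin, mitochondrial-mass and membrane-permeability phenotypes given as per cents of healthy-nucleus cells.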

[1] = 12 h, 1 µM, compound concentration 1 uM, replicate 1
[2] = 12 h, 1 µM, compound concentration 1 uM, replicate 2
[3] = 12 h, 10 µM, compound concentration 10 uM, replicate 1
[4] = 12 h, 10 µM, compound concentration 10 uM, replicate 2
[5] = 24 h, 1 µM, compound concentration 1 uM, replicate 1
[6] = 24 h, 1 µM, compound concentration 1 uM, replicate 2
[7] = 24 h, 10 µM, compound concentration 10 uM, replicate 1
[8] = 24 h, 10 µM, compound concentration 10 uM, replicate 2
[9] = 48 h, 1 µM, compound concentration 1 uM, replicate 1
[10] = 48 h, 1 µM, compound concentration 1 uM, replicate 2
[11] = 48 h, 10 µM, compound concentration 10 uM, replicate 1
[12] = 48 h, 10 µM, compound concentration 10 uM, replicate 2

## N#CCNC(=O)c1ccc(-c2ccnc(Nc3ccc(N4CCOCC4)cc3)n2)cc1 [MOMELOTINIB]
[1]
  Population Apoptotic (%): 35%
  Population Fragmented Nuclei (%): 8%
  Population Healthy Nuclei (%): 53%
  Population Hoechst High Intensity Objects (%): 12%
  Population Membrane Permeable-Phenotype (%): 0%
  Population Mitochondria Different-Phenotype (%): 61%
  Population Mitotic Cells (%): 64%
  Population Normal (%): 87%
  Population Pyknosed Nuclei (%): 38%
  Population Tubulin-Different-Phenotype (%): 33%
  Total Cell Count: 303
[2]
  Population Apoptotic (%): 8%
  Population Fragmented Nuclei (%): 9%
  Population Healthy Nuclei (%): 52%
  Population Hoechst High Intensity Objects (%): 2%
  Population Membrane Permeable-Phenotype (%): 10%
  Population Mitochondria Different-Phenotype (%): 9%
  Population Mitotic Cells (%): 91%
  Population Normal (%): 97%
  Population Tubulin-Different-Phenotype (%): 21%
  Total Cell Count: 198
[3]
  Population Apoptotic (%): 32%
  Population Fragmented Nuclei (%): 6%
  Population Healthy Nuclei (%): 54%
  Population Hoechst High Intensity Objects (%): 6%
  Population Membrane Permeable-Phenotype (%): 4%
  Population Mitochondria Different-Phenotype (%): 70%
  Population Mitotic Cells (%): 67%
  Population Normal (%): 93%
  Population Pyknosed Nuclei (%): 38%
  Population Tubulin-Different-Phenotype (%): 62%
  Total Cell Count: 432
[4]
  Population Apoptotic (%): 10%
  Population Fragmented Nuclei (%): 9%
  Population Healthy Nuclei (%): 29%
  Population Hoechst High Intensity Objects (%): 5%
  Population Membrane Permeable-Phenotype (%): 11%
  Population Mitochondria Different-Phenotype (%): 21%
  Population Mitotic Cells (%): 89%
  Population Normal (%): 94%
  Population Pyknosed Nuclei (%): 60%
  Population Tubulin-Different-Phenotype (%): 42%
  Total Cell Count: 251
[5]
  Population Apoptotic (%): 38%
  Population Fragmented Nuclei (%): 9%
  Population Healthy Nuclei (%): 58%
  Population Hoechst High Intensity Objects (%): 9%
  Population Membrane Permeable-Phenotype (%): 1%
  Population Mitochondria Different-Phenotype (%): 44%
  Population Mitotic Cells (%): 62%
  Population Normal (%): 90%
  Population Pyknosed Nuclei (%): 31%
  Population Tubulin-Different-Phenotype (%): 34%
  Total Cell Count: 349
[6]
  Population Apoptotic (%): 10%
  Population Fragmented Nuclei (%): 10%
  Population Healthy Nuclei (%): 63%
  Population Hoechst High Intensity Objects (%): 1%
  Population Membrane Permeable-Phenotype (%): 14%
  Population Mitochondria Different-Phenotype (%): 9%
  Population Mitotic Cells (%): 89%
  Population Normal (%): 98%
  Population Pyknosed Nuclei (%): 26%
  Population Tubulin-Different-Phenotype (%): 18%
  Total Cell Count: 260
[7]
  Population Apoptotic (%): 31%
  Population Fragmented Nuclei (%): 5%
  Population Healthy Nuclei (%): 58%
  Population Hoechst High Intensity Objects (%): 6%
  Population Membrane Permeable-Phenotype (%): 3%
  Population Mitochondria Different-Phenotype (%): 71%
  Population Mitotic Cells (%): 68%
  Population Normal (%): 93%
  Population Pyknosed Nuclei (%): 36%
  Population Tubulin-Different-Phenotype (%): 88%
  Total Cell Count: 423
[8]
  Population Apoptotic (%): 17%
  Population Fragmented Nuclei (%): 9%
  Population Healthy Nuclei (%): 41%
  Population Hoechst High Intensity Objects (%): 4%
  Population Membrane Permeable-Phenotype (%): 15%
  Population Mitochondria Different-Phenotype (%): 25%
  Population Mitotic Cells (%): 82%
  Population Normal (%): 95%
  Population Pyknosed Nuclei (%): 49%
  Population Tubulin-Different-Phenotype (%): 78%
  Total Cell Count: 239
[9]
  Population Apoptotic (%): 43%
  Population Fragmented Nuclei (%): 19%
  Population Healthy Nuclei (%): 67%
  Population Hoechst High Intensity Objects (%): 4%
  Population Membrane Permeable-Phenotype (%): 3%
  Population Mitochondria Different-Phenotype (%): 16%
  Population Mitotic Cells (%): 56%
  Population Normal (%): 95%
  Population Pyknosed Nuclei (%): 13%
  Population Tubulin-Different-Phenotype (%): 15%
  Total Cell Count: 535
[10]
  Population Apoptotic (%): 14%
  Population Fragmented Nuclei (%): 13%
  Population Healthy Nuclei (%): 76%
  Population Hoechst High Intensity Objects (%): 3%
  Population Membrane Permeable-Phenotype (%): 13%
  Population Mitochondria Different-Phenotype (%): 5%
  Population Mitotic Cells (%): 85%
  Population Normal (%): 96%
  Population Pyknosed Nuclei (%): 9%
  Population Tubulin-Different-Phenotype (%): 20%
  Total Cell Count: 437
[11]
  Population Apoptotic (%): 37%
  Population Fragmented Nuclei (%): 18%
  Population Healthy Nuclei (%): 69%
  Population Hoechst High Intensity Objects (%): 8%
  Population Membrane Permeable-Phenotype (%): 2%
  Population Mitochondria Different-Phenotype (%): 46%
  Population Mitotic Cells (%): 62%
  Population Normal (%): 91%
  Population Pyknosed Nuclei (%): 11%
  Population Tubulin-Different-Phenotype (%): 79%
  Total Cell Count: 471
[12]
  Population Apoptotic (%): 27%
  Population Fragmented Nuclei (%): 14%
  Population Healthy Nuclei (%): 59%
  Population Hoechst High Intensity Objects (%): 4%
  Population Membrane Permeable-Phenotype (%): 13%
  Population Mitochondria Different-Phenotype (%): 24%
  Population Mitotic Cells (%): 72%
  Population Normal (%): 95%
  Population Pyknosed Nuclei (%): 25%
  Population Tubulin-Different-Phenotype (%): 74%
  Total Cell Count: 253

— ChEMBL document CHEMBL4689842, “EUbOPEN Chemogenomics Library wave 1” (2021)
